In publication PMC4013422 (Chinese Journal of Cancer, 2011):
pIC50: −log10 of the molar value.

Columns and labels:
[1] = system: skin lesions (basal cell carcinomas) of Krt6a-cre: Ptch1^neo/neo mice; assay: Topical treatment of basal cell carcinomas, tumor area by HE/ImageJ; format: in vivo, mouse
[2] = Solubility in deionized water
[3] = Plasma half-life from mouse blood samples; format: in vivo; settings: intraperitoneal
[4] = system: Hh signaling-dependent motor neuron differentiation (E14Tg2a.4 embryonic stem cells); format: cell-based, mouse
Outline: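 Mouse E14Tg2a.4 ES cells seeded at 5 × 10^5 cells/mL in ES medium without LIF on ultra-low-adhesion plates for 2 days to form embryoid bodies. Motor neurons induced with retinoic acid 100 nmol/L plus purmorphamine 2.5 µmol/L for 5–7 days, with test compound in the induction medium. Read-outs: Hb9 immunofluorescence, and real-time PCR of Hip, FoxA2, Olig2 and Hb9.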

[5] = system: Hh target genes in skin of Krt6a-cre: Ptch1^neo/neo mice; assay: Hh target gene expression in treated skin; format: in vivo, mouse; settings: Figure 5C
Outline: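 Tumour-bearing transgenic mice received test compound in 70% ethanol, applied topically to the abdominal skin daily for 21 days; 70% ethanol on the mid-belly served as control. Skin halves were frozen at –80°C. TRIzol total RNA (1 µg) was reverse-transcribed. Gene-specific probes were used for qPCR, with triplicate CT values analysed by the comparative CT method, normalised to 18S RNA and expressed relative to a calibrator.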

| Compound | Reduction of tumor area ([1]; KAAD-Cyc (1 µmol/L topical per methods), data not shown) | Solubility in water [2] | half-life [3] [h] | pIC50 ([4]; Mus musculus, Neuron, read-out: IC50, inhibitory activity for Hh signaling-dependent motor neuron differentiation) | Effect on motor neuron differentiation / expression of differentiation markers ([4]; compound at 50 nmol/L) | Maximum reduction in tumor area ([1]; Cyc treatment group, topical daily for 21 days) | Hedgehog target gene expression (HIP and Ptch1), RT-PCR [5] |
| --- | --- | --- | --- | --- | --- | --- | --- |
| 3-Keto-N- (aminoethyl-aminocaproyl-dihydro-cinnamoyl) (KAAD)-Cyc [KAAD-Cyc] | more than half | not water soluble | – | – | – | – | – |
| CC1=C2C[C@H]3[C@@H](CC=C4C[C@@H](O)CC[C@@]43C)[C@@H]2CC[C@]12O[C@@H]1C[C@H](C)CN[C@H]1[C@H]2C [Cyc, Cyclopamine] | – | – | 1 to 4 | 6.52 | no significant effects | less than 5% | little effects |
